The source made the active and inactive calls.
Legend:
[1] = system: Escherichia coli; experiment: Antibacterial activity against Escherichia coli NCTC 8196 at 400 ug/disc after 18 hrs by disc diffusion assay; type: functional, organism-based
Outline: (§1)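 Disc diffusion on Mueller–Hinton II agar per CLSI guidelines. Compound in ethanol applied to 9 mm filter paper discs at 400 µg per disc, then dried and placed on the agar surface. Growth inhibition zone diameter read after 18 h at 35 °C.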

[2] = system: Candida parapsilosis; experiment: Antifungal activity against Candida parapsilosis ATCC 22019 at 400 ug/disc after 24 hrs by disc diffusion assay; type: functional
Outline: (§2)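 Disc diffusion on RPMI agar with 2% glucose per CLSI guidelines. Discs 9 mm filter paper, loaded from ethanol solution with 400 µg compound, dried before placing on the agar. Inhibition zone diameter read after incubation at 35 °C. Fluconazole control at 25 µg per disc.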

[3] = system: Bacillus cereus; experiment: Antibacterial activity against Bacillus cereus ATCC 11778 after 18 hrs by serial agar dilution method; type: functional; conditions: ATCC 11778, 18 h
Outline: (§3)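 MIC by twofold serial agar dilution in Mueller–Hinton II agar per CLSI, run only for compounds that gave an inhibition zone in disc assay. Compounds dissolved in DMSO, tested at 3.125–400 µg/ml in agar. Final inoculum 10^4 CFU/ml. […] DMSO control included.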

[4] = system: Staphylococcus aureus; experiment: Antibacterial activity against Staphylococcus aureus ATCC 25923 after 18 hrs by serial agar dilution method; type: functional; conditions: ATCC 25923, 18 h; outline: as §3
[5] = system: Candida albicans; experiment: Antifungal activity against Candida albicans ATCC 90028 at 400 ug/disc after 24 hrs by disc diffusion assay; type: functional; outline: as §2
[6] = system: Micrococcus luteus; experiment: Antibacterial activity against Micrococcus luteus ATCC 9341 at 400 ug/disc after 18 hrs by disc diffusion assay; type: functional; conditions: for zone of inhibition at 400 µg/disc: ATCC 9341, 18 h, read-out: IZ; outline: as §1
[7] = system: Staphylococcus aureus; experiment: Antibacterial activity against Staphylococcus aureus ATCC 29213 at 400 ug/disc after 18 hrs by disc diffusion assay; type: functional; conditions: ATCC 29213, 18 h, read-out: IZ; outline: as §1
[8] = system: Enterococcus hirae; experiment: Antibacterial activity against Enterococcus hirae ATCC 10541 at 400 ug/disc after 18 hrs by disc diffusion assay; type: functional; outline: as §1
[9] = system: Micrococcus luteus; experiment: Antibacterial activity against Micrococcus luteus ATCC 9341 after 18 hrs by serial agar dilution method; type: functional; conditions: ATCC 9341, 18 h; outline: as §3
[10] = system: Staphylococcus aureus; experiment: Antibacterial activity against Staphylococcus aureus NCTC 4163 after 18 hrs by serial agar dilution method; type: functional; conditions: NCTC 4163, 18 h; outline: as §3
[11] = system: Pseudomonas aeruginosa; experiment: Antibacterial activity against Pseudomonas aeruginosa ATCC 27853 at 400 ug/disc after 18 hrs by disc diffusion assay; type: functional, organism-based; outline: as §1
[12] = system: Candida albicans; experiment: Antifungal activity against Candida albicans ATCC 10231 at 400 ug/disc after 24 hrs by disc diffusion assay; type: functional; outline: as §2
[13] = system: Micrococcus luteus; experiment: Antibacterial activity against Micrococcus luteus ATCC 10240 at 400 ug/disc after 18 hrs by disc diffusion assay; type: functional; conditions: ATCC 10240, 18 h, read-out: IZ; outline: as §1
[14] = system: Staphylococcus aureus; experiment: Antibacterial activity against Staphylococcus aureus ATCC 29213 after 18 hrs by serial agar dilution method; type: functional; conditions: ATCC 29213, 18 h; outline: as §3
[15] = system: Pseudomonas aeruginosa; experiment: Antibacterial activity against Pseudomonas aeruginosa NCTC 6749 at 400 ug/disc after 18 hrs by disc diffusion assay; type: functional, organism-based; outline: as §1
[16] = system: Bordetella bronchiseptica; experiment: Antibacterial activity against Bordetella bronchiseptica ATCC 4617 at 400 ug/disc after 18 hrs by disc diffusion assay; type: functional, organism-based; outline: as §1
[17] = system: Proteus vulgaris; experiment: Antibacterial activity against Proteus vulgaris NCTC 4635 at 400 ug/disc after 18 hrs by disc diffusion assay; type: functional, organism-based; outline: as §1
[18] = system: Enterococcus hirae; experiment: Antibacterial activity against Enterococcus hirae ATCC 10541 after 18 hrs by serial agar dilution method; type: functional; conditions: ATCC 10541, 18 h
Outline: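 Twofold serial agar dilution MIC in Mueller–Hinton II agar (CLSI), run only for compounds that gave an inhibition zone in disc assay. DMSO solutions tested at 3.125–400 µg/ml in agar. Final inoculum 10^5 CFU/ml. Read after 18 h at 35 °C. DMSO control included.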

[19] = system: Staphylococcus aureus; experiment: Antibacterial activity against Staphylococcus aureus NCTC 4163 at 400 ug/disc after 18 hrs by disc diffusion assay; type: functional; conditions: NCTC 4163, 18 h, read-out: IZ; outline: as §1
[20] = system: Staphylococcus aureus; experiment: Antibacterial activity against Staphylococcus aureus ATCC 6538 after 18 hrs by serial agar dilution method; type: functional; conditions: ATCC 6538, 18 h; outline: as §3
[21] = system: Escherichia coli; experiment: Antibacterial activity against Escherichia coli ATCC 25922 at 400 ug/disc after 18 hrs by disc diffusion assay; type: functional, organism-based; outline: as §1
[22] = system: Bacillus cereus; experiment: Antibacterial activity against Bacillus cereus ATCC 11778 at 400 ug/disc after 18 hrs by disc diffusion assay; type: functional; conditions: ATCC 11778, 18 h, read-out: IZ; outline: as §1
[23] = system: Escherichia coli; experiment: Antibacterial activity against Escherichia coli ATCC 10538 at 400 ug/disc after 18 hrs by disc diffusion assay; type: functional, organism-based; outline: as §1
[24] = system: Staphylococcus epidermidis; experiment: Antibacterial activity against Staphylococcus epidermidis ATCC 12228 at 400 ug/disc after 18 hrs by disc diffusion assay; type: functional; conditions: for zone of inhibition at 400 µg/disc: ATCC 12228, 18 h, read-out: IZ; outline: as §1
[25] = system: Staphylococcus epidermidis; experiment: Antibacterial activity against Staphylococcus epidermidis ATCC 12228 after 18 hrs by serial agar dilution method; type: functional; conditions: ATCC 12228, 18 h; outline: as §3
[26] = system: Staphylococcus aureus; experiment: Antibacterial activity against Staphylococcus aureus ATCC 25923 at 400 ug/disc after 18 hrs by disc diffusion assay; type: functional; conditions: ATCC 25923, 18 h, read-out: IZ; outline: as §1
[27] = system: Staphylococcus aureus; experiment: Antibacterial activity against Staphylococcus aureus ATCC 6538 at 400 ug/disc after 18 hrs by disc diffusion assay; type: functional; conditions: ATCC 6538, 18 h, read-out: IZ; outline: as §1
[28] = system: Bacillus subtilis; experiment: Antibacterial activity against Bacillus subtilis ATCC 6633 at 400 ug/disc after 18 hrs by disc diffusion assay; type: functional; conditions: ATCC 6633, 18 h, read-out: IZ; outline: as §1
[29] = system: Pseudomonas aeruginosa; experiment: Antibacterial activity against Pseudomonas aeruginosa ATCC 15442 at 400 ug/disc after 18 hrs by disc diffusion assay; type: functional, organism-based; outline: as §1
[30] = system: Bacillus subtilis; experiment: Antibacterial activity against Bacillus subtilis ATCC 6633 after 18 hrs by serial agar dilution method; type: functional; conditions: ATCC 6633, 18 h; outline: as §3
[31] = system: Micrococcus luteus; experiment: Antibacterial activity against Micrococcus luteus ATCC 10240 after 18 hrs by serial agar dilution method; type: functional; conditions: ATCC 10240, 18 h; outline: as §3

C=CCOC(=O)[C@@H](C)[C@H](OC)[C@H](C)[C@H]1O[C@@]2(CC[C@@](C)([C@H]3CC[C@@](CC)([C@@H]4O[C@@H]([C@H]5O[C@@](O)(CO)[C@H](C)C[C@@H]5C)C[C@@H]4C)O3)O2)C[C@H](O)[C@H]1C
15 mm: zone of inhibition at 400 µg/disc [28]
13 mm: zone of inhibition at 400 µg/disc [7] | zone of inhibition at 400 µg/disc [19] | zone of inhibition at 400 µg/disc [27]
14 mm: zone of inhibition at 400 µg/disc [22]
> 400 µg/mL: MIC [18]
12.5 µg/mL: MIC [3] | MIC [30]
inactive: Activity [1] | Activity [2] | Activity [5] | Activity [6] | Activity [8] | Activity [11] | Activity [12] | Activity [15] | Activity [16] | Activity [17] | Activity [21] | Activity [23] | Activity [24] | Activity [29]
11 mm: zone of inhibition at 400 µg/disc [13] | zone of inhibition at 400 µg/disc [26]
50 µg/mL: MIC [31]
100 µg/mL: MIC [4] | MIC [9] | MIC [10] | MIC [14] | MIC [20] | MIC [25]

CC[C@@]1([C@@H]2O[C@@H]([C@H]3O[C@@](O)(CO)[C@H](C)C[C@@H]3C)C[C@@H]2C)CC[C@H]([C@]2(C)CC[C@]3(C[C@H](O)[C@@H](C)[C@@H]([C@@H](C)[C@@H](OC)[C@H](C)C(=O)OCCOCCOCCOC)O3)O2)O1
100 µg/mL: MIC [10] | MIC [20] | MIC [25]
17 mm: zone of inhibition at 400 µg/disc [7] | zone of inhibition at 400 µg/disc [27]
13 mm: zone of inhibition at 400 µg/disc [13] | zone of inhibition at 400 µg/disc [24]
50 µg/mL: MIC [3] | MIC [4] | MIC [14] | MIC [31]
200 µg/mL: MIC [9]
20 mm: zone of inhibition at 400 µg/disc [28]
19 mm: zone of inhibition at 400 µg/disc [19] | zone of inhibition at 400 µg/disc [22] | zone of inhibition at 400 µg/disc [26]
inactive: Activity [1] | Activity [2] | Activity [5] | Activity [8] | Activity [11] | Activity [12] | Activity [15] | Activity [16] | Activity [17] | Activity [21] | Activity [23] | Activity [29]
25 µg/mL: MIC [30]
> 400 µg/mL: MIC [18]
11 mm: zone of inhibition at 400 µg/disc [6]

CC[C@@]1([C@@H]2O[C@@H]([C@H]3O[C@@](O)(CO)[C@H](C)C[C@@H]3C)C[C@@H]2C)CC[C@H]([C@]2(C)CC[C@]3(C[C@H](O)[C@@H](C)[C@@H]([C@@H](C)[C@@H](OC)[C@H](C)C(=O)O)O3)O2)O1 [MONENSIN]
18 mm: zone of inhibition at 400 µg/disc [7] | zone of inhibition at 400 µg/disc [22]
12.5 µg/mL: MIC [18]
4 µg/mL: MIC [9]
2 µg/mL: MIC [3] | MIC [10] | MIC [20] | MIC [25] | MIC [31]
20 mm: zone of inhibition at 400 µg/disc [27]
1 µg/mL: MIC [4] | MIC [14] | MIC [30]
15 mm: zone of inhibition at 400 µg/disc [24]
12 mm: zone of inhibition at 400 µg/disc [6] | zone of inhibition at 400 µg/disc [13]
inactive: Activity [1] | Activity [2] | Activity [5] | Activity [8] | Activity [11] | Activity [12] | Activity [15] | Activity [16] | Activity [17] | Activity [21] | Activity [23] | Activity [29]
22 mm: zone of inhibition at 400 µg/disc [19] | zone of inhibition at 400 µg/disc [26] | zone of inhibition at 400 µg/disc [28]
